Measured values reported in ChEMBL document CHEMBL4261567, “Phenylethynyl-substituted Heterocycles Inhibit Cyclin D1 and Induce the Expression of Cyclin-dependent Kinase Inhibitor p21Wif1/Cip1 in Colorectal Cancer Cells” (Medchemcomm, 2018).
Calls of active or inactive are those of the source. No cut-off for these calls is given here.

Assays:
LS174T [1] = test: Antiproliferative activity against human LS174T cells assessed as inhibition of cell proliferation at 1 uM after 4 days by Vi-Cell cell viability analyzer based method relative to control; format: functional; conditions: 96 h
How it was run: (§1)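 Cells (colon LS174T, HT-29, Caco2; lung epithelial BEAS-2B; fibroblast HEL 299) were kept in RPMI or DMEM with 5% or 10% FBS plus 1% penicillin/streptomycin. 3 × 10^4 cells per well were exposed to DMSO or compound. After 4 days, cell number and viability were counted on a Vi-Cell analyzer. Results are given as percent inhibition of proliferation at the stated concentration.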

LS174T [2] = test: Antiproliferative activity against human LS174T cells assessed as inhibition of cell proliferation at 10 uM after 4 days by Vi-Cell cell viability analyzer based method relative to control; format: functional; conditions: 96 h; how it was run: as §1
LS174T [3] = test: Antiproliferative activity against human LS174T cells assessed as inhibition of cell proliferation at 100 nM after 4 days by Vi-Cell cell viability analyzer based method relative to control; format: functional; conditions: 96 h; how it was run: as §1
[4] = Cytotoxicity against human HEL299 cells assessed as inhibition of cell proliferation at 1 uM after 4 days by Vi-Cell cell viability analyzer based method relative to control; parameters: species or system HEL 299; how it was run: as §1
Caco-2 [5] = test: Antiproliferative activity against human Caco2 cells assessed as inhibition of cell proliferation at 1 uM after 4 days by Vi-Cell cell viability analyzer based method relative to control; format: functional; conditions: Caco-2, 96 h; how it was run: as §1
[6] = target: G1/S-specific cyclin-D1 (Homo sapiens) (UniProt P24385); test: Inhibition of cyclin D1 in human LS174T cells assessed as induction of p21 waf1/cip1 expression at 300 nM by Western blot analysis; format: cell-based
Sequence of G1/S-specific cyclin-D1 (Homo sapiens) (P24385 whole entry): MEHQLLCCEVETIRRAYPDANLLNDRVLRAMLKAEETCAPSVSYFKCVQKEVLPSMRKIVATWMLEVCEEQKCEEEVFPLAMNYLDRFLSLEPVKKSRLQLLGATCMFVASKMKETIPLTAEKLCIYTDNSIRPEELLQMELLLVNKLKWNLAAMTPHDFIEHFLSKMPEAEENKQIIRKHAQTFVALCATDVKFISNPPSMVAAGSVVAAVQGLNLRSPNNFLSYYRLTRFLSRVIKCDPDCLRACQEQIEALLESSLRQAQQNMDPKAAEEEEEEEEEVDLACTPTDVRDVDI
How it was run: (§2)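 LS174T cells were treated at 300 nM. Lysates were western blotted with antibodies to cyclin D1 and p21Wif1/Cip1, using β-tubulin as the loading control.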

[7] = Cytotoxicity against human HEL299 cells assessed as inhibition of cell proliferation at 10 uM after 4 days by Vi-Cell cell viability analyzer based method relative to control; parameters: species or system HEL 299; how it was run: as §1
LS174T [8] = test: Antiproliferative activity against human LS174T cells assessed as inhibition of cell proliferation after 4 days by Vi-Cell cell viability analyzer based method; format: functional; conditions: 96 h
How it was run: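 LS174T cells in RPMI or DMEM with 5% or 10% FBS plus 1% penicillin/streptomycin were seeded at 3 × 10^4 cells per well. They were treated with DMSO or a range of compound concentrations, and cell number and viability were counted on a Vi-Cell analyzer after 4 days. IC50 was fitted from the dose-response curve.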

HT-29 [9] = test: Antiproliferative activity against human HT-29 cells assessed as inhibition of cell proliferation at 1 uM after 4 days by Vi-Cell cell viability analyzer based method relative to control; format: functional; conditions: HT-29, 96 h; how it was run: as §1
LS174T [10] = test: Antiproliferative activity against human LS174T cells assessed as inhibition of cell proliferation at 30 nM after 4 days by Vi-Cell cell viability analyzer based method relative to control; format: functional; conditions: 96 h; how it was run: as §1
[11] = target: G1/S-specific cyclin-D1 (Homo sapiens) (UniProt P24385); test: Inhibition of cyclin D1 in human LS174T cells assessed as reduction in protein level at 300 nM by Western blot analysis; format: cell-based; how it was run: as §2
[12] = Cytotoxicity against human BEAS2B cells assessed as inhibition of cell proliferation at 1 uM after 4 days by Vi-Cell cell viability analyzer based method relative to control; parameters: species or system BEAS-2B; how it was run: as §1
[13] = Cytotoxicity against human BEAS2B cells assessed as inhibition of cell proliferation at 10 uM after 4 days by Vi-Cell cell viability analyzer based method relative to control; parameters: species or system BEAS-2B; how it was run: as §1
[14] = target: S-adenosylmethionine synthase isoform type-2 (Homo sapiens) (UniProt P31153); test: Binding affinity to GST-tagged MAT2A (unknown origin) expressed in Escherichia coli BL21 by Western blot based pull down assay
Sequence of S-adenosylmethionine synthase isoform type-2 (Homo sapiens) (P31153 whole entry, looked up, canonical isoform): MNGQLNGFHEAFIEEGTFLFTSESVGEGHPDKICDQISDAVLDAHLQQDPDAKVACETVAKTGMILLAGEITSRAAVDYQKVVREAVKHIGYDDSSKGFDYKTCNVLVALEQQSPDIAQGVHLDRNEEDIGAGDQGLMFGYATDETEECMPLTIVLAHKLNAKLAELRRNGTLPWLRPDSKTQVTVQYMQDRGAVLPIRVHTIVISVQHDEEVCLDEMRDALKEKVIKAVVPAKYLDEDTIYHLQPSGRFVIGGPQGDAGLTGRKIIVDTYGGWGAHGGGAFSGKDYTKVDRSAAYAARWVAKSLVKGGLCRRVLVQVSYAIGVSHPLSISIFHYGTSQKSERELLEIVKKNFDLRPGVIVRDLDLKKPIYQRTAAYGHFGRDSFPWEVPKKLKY
How it was run: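 Recombinant MAT2A was incubated with or without the biotinylated probe, and the complex was captured on streptavidin beads. Bound protein was eluted with 2.5 mM D-(+)-biotin, run on 10% SDS-PAGE, and detected by western blot with an anti-MAT2A antibody.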

Caco-2 [15] = test: cells; conditions: Homo sapiens, Caco-2, 96 h, read-out: INH
HT-29 [16] = test: cells; conditions: Homo sapiens, HT-29, 96 h, read-out: INH

SMILES	inhibition at 1 µM (LS174T [1]) [%]	inhibition at 10 µM (LS174T [2]) [%]	inhibition at 0.1 µM (LS174T [3]) [%]	further results
Nc1ccnc2cc(C#Cc3c(F)cccc3F)ccc12	23.6	97.7		
Fc1cccc(F)c1C#Cc1ccc2nccc(Cl)c2c1	43.8	89.7		
CN1CCN(c2ncc(C#Cc3c(F)cccc3F)c3ccccc23)CC1	23.2	100		
CNc1ncc(C#Cc2c(F)cccc2F)c2ccccc12	99.8	98.9	99.5	inhibition at 96 h, 1 µM [4]: 6.3%; inhibition at 1 µM (Caco-2 [5]): 58.3%; inhibition [6]: Active; inhibition at 96 h, 10 µM [7]: 9.5%; IC50 (LS174T [8]): 4.2 nM; inhibition at 1 µM (HT-29 [9]): 76.8%; inhibition at 0.03 µM (LS174T [10]): 94.5%; inhibition [11]: Active; inhibition at 96 h, 1 µM [12]: 5.8%; inhibition at 96 h, 10 µM [13]: 19.2%
Fc1cccc(F)c1C#Cc1ccc(-n2cccc2)nc1	80.5	95.3	0	
Fc1ccc2ccnc(C#Cc3c(F)cccc3F)c2c1	71.1	96.2	0	
Fc1cccc(F)c1C#Cc1ccc2cn[nH]c2c1	81.5	97		
Fc1cccc(F)c1C#Cc1ccc(-n2cccc2)cc1	77.5	96.7	11	
Nc1ncc(C#Cc2c(F)cccc2F)c2ccccc12	86.2	93.1	35.5	
Fc1cccc(F)c1C#Cc1ccnc2ccccc12	15.4	59		
Fc1cccc(F)c1C#Cc1cccc2cccnc12	47.6	92.7		
Fc1cccc(F)c1C#Cc1ccc2ccccc2n1	67.3	93.8	6.1	
Fc1cccc(F)c1C#Cc1ccnc2cc(Cl)ccc12	36	74.3		
O=C1CCCCN1c1ccc(C#Cc2c(F)cccc2F)cc1	6.4	68.1		
CN(C)c1ncc(C#Cc2c(F)cccc2F)c2ccccc12	99.5	97.6	81.7	inhibition at 96 h, 1 µM [4]: 13.9%; inhibition at 1 µM (Caco-2 [5]): 54.5%; inhibition [6]: Active; inhibition at 96 h, 10 µM [7]: 11.7%; IC50 (LS174T [8]): 11.8 nM; inhibition at 1 µM (HT-29 [9]): 35.9%; inhibition at 0.03 µM (LS174T [10]): 86%; inhibition [11]: Active; inhibition at 96 h, 1 µM [12]: 1.5%; inhibition at 96 h, 10 µM [13]: 16.2%
Fc1cccc(F)c1C#Cc1cnc(Cl)c2ccccc12	48.1	94	0.8	
Fc1cccc(F)c1C#Cc1ccc2[nH]ncc2c1	17.6	82.9		
Fc1cccc(F)c1C#Cc1ccc2c(Cl)ccnc2c1	23.1	70.8		
Fc1cccc(F)c1C#Cc1cnc2ccccc2c1	41.7	90.4	0	
CN(CC(=O)NCCOCCOCCNC(=O)CCCC[C@@H]1SC[C@@H]2NC(=O)N[C@@H]21)c1ccc(C#Cc2c(F)cccc2F)c2ccccc12				Activity [14]: Active
Cn1ncc2ccc(C#Cc3c(F)cccc3F)cc21	85.9	98.1	0	
Fc1cccc(F)c1C#Cc1cnc2ccccc2c1Cl	51.5	80.4	0	
CN(C)c1ccc(C#Cc2c(F)cccc2F)cc1				inhibition [6]: Active; IC50 (LS174T [8]): 25.1 nM; inhibition [11]: Active
O=c1[nH]cc(F)c(=O)[nH]1 [FLUOROURACIL]	6.5	82.3		inhibition at 96 h, 1 µM [4]: 12.1%; inhibition at 1 µM (Caco-2 [5]): 37.7%; inhibition at 10 µM (Caco-2 [15]): 60.2%; inhibition at 96 h, 10 µM [7]: 64.6%; inhibition at 1 µM (HT-29 [9]): 11.6%; inhibition at 10 µM (HT-29 [16]): 82.9%; inhibition at 96 h, 1 µM [12]: 4.5%; inhibition at 96 h, 10 µM [13]: 57.5%
Fc1cccc(F)c1C#Cc1cncc2ccccc12	16.5	87.9		
Fc1cccc(F)c1C#Cc1ccc2cncnc2c1	33.8	96.3		

SMILES	inhibition at 1 µM (LS174T [1]) [%]	inhibition at 10 µM (LS174T [2]) [%]	inhibition at 0.1 µM (LS174T [3]) [%]	further results
Fc1ccc2cc(C#Cc3c(F)cccc3F)cnc2c1	69.4	95.1	14.8	
CN(C)c1ccc(C#Cc2c(F)cccc2F)nc1	68.9	85.2	15.1	
Fc1cccc(F)c1C#Cc1cc2ccccc2nc1Cl	28.4	85.1		
CN(C)c1ncc(C#Cc2c(F)cccc2F)c2ncccc12	87.9	85.2	59.5	
CN1CCN(c2ccc(C#Cc3c(F)cccc3F)cc2)CC1	19.9	99.6		
Cc1ccc(C)n1-c1ccc(C#Cc2c(F)cccc2F)cc1	20.9	78.8		
Fc1cccc(F)c1C#Cc1ccc2cnccc2c1	11.6	82.4		
Fc1cccc(F)c1C#Cc1nccc2ccccc12	35.4	96.7		
Cn1ccc2cc(C#Cc3c(F)cccc3F)ccc21	77.7	95.2	3	
Cn1ncc2cc(C#Cc3c(F)cccc3F)ccc21	58.4	94.6	0	
Fc1cccc(F)c1C#Cc1cccc2cnccc12	64.2	93.6		
Nc1ccnc2ccc(C#Cc3c(F)cccc3F)cc12	66.2	93.9	0	
Fc1cccc(F)c1C#Cc1ccc(N2CCOCC2)cc1	13	32.1		
Nc1ccc2ncc(C#Cc3c(F)cccc3F)cc2c1		9.2		
Fc1cccc(F)c1C#Cc1ccc2ncccc2c1	11	80.1		
Fc1cccc(F)c1C#Cc1ccc2[nH]ccc2c1	52.9	91.5		
CN(C)c1ccc2cc(C#Cc3c(F)cccc3F)ccc2n1	2	38.7		
Fc1cccc(F)c1C#Cc1cccc2[nH]ncc12	19.8	96.2		
Fc1cccc(F)c1C#Cc1ccc2nc(Cl)ccc2c1	21.2	63.3		
Fc1cccc(F)c1C#Cc1ccc2cccnc2c1	90.7	99.4	2.9	
CN(C)c1ccc(C#Cc2c(F)cccc2F)cn1	77.9	83.6	0	
Fc1cccc(F)c1C#Cc1cnc2[nH]ccc2c1	17.3	77.9		
Fc1cccc(F)c1C#Cc1cnc2c(F)cccc2c1	63.6	89.1	8.8	
Fc1cccc(F)c1C#Cc1cccc2ncccc12	43.1	94.7		
CN(C)c1cnc(C#Cc2c(F)cccc2F)cn1	22.9	91.6		
